{"data": "Assay results pooled from the literature", "ALOX5": "Polyunsaturated fatty acid 5-lipoxygenase (ALOX5, Homo sapiens, UniProt P09917)", "SLC47A2": "Multidrug and toxin extrusion protein 2 (SLC47A2, Homo sapiens, UniProt Q86VL8)", "murD": "UDP-N-acetylmuramoylalanine--D-glutamate ligase (murD, Escherichia coli K-12, UniProt P14900)", "BCKDK": "Branched-chain alpha-ketoacid dehydrogenase kinase (BCKDK, Homo sapiens, UniProt O14874)", "note": "Each line is one published result; the experiments were not run side by side."}
{"SMILES": "C=C(C)[C@@H]1CCC(C)=C[C@H]1c1c(O)cc(CCCCC)cc1O", "target": "ALOX5", "assay": "enzyme activity in cells, inhibitor", "IC50": "> 10 µM"}
{"SMILES": "Cc1ccc(C(=O)Nc2ccc(S(=O)(=O)O)c3cc(S(=O)(=O)O)cc(S(=O)(=O)O)c23)cc1NC(=O)c1cccc(NC(=O)Nc2cccc(C(=O)Nc3cc(C(=O)Nc4ccc(S(=O)(=O)O)c5cc(S(=O)(=O)O)cc(S(=O)(=O)O)c45)ccc3C)c2)c1", "target": "Tyrosine-protein phosphatase non-receptor type 7 (PTPN7, Homo sapiens, UniProt P35236)", "assay": "enzyme activity, inhibitor, fluorescence", "IC50": "30 µM"}
{"SMILES": "C[C@@H]1CCO[C@H]2Cn3cc(C(=O)NCc4ccc(F)cc4F)c(=O)c(O)c3C(=O)N12", "target": "SLC47A2", "assay": "transporter uptake, inhibitor, radiometric", "test system": "HEK293", "conditions": "5 min, pH 8.5", "IC50": "24.8 µM"}
{"SMILES": "O=C(NO)c1ccc(NC(=O)C2(c3ccc(F)cc3)CCCC2)c(F)c1", "target": "Histone deacetylase 1 (HDAC1, Homo sapiens, UniProt Q13547)", "assay": "enzyme activity, inhibitor", "IC50": "0.204 µM"}
{"SMILES": "Cc1ccc(-c2cc(-c3ccc(-c4ccc(C(=O)O)cc4)[nH]3)nc3c(C(C)C)cccc23)cc1", "target": "Retinoic acid receptor beta (RARB, Homo sapiens, UniProt P10826)", "assay": "reporter gene, antagonist", "IC50": "> 3.3 µM"}
{"SMILES": "O=C(Nc1ccccc1C=NNS(=O)(=O)c1ccc2ccccc2c1)c1ccc([N+](=O)[O-])cc1", "target": "murD", "assay": "enzyme activity, inhibitor, absorbance", "IC50": "43 µM"}
{"SMILES": "CCCc1nc2c(C)cc(-c3nc4ccccc4n3C)cc2n1Cc1ccc(-c2ccccc2C(=O)O)cc1", "target": "BCKDK", "assay": "enzyme activity, inhibitor", "IC50": "> 300 µM"}
{"SMILES": "CN1CCN(c2ccc(Nc3ncc4cc(C#N)c(=O)n(C5CCCC5)c4n3)cc2)CC1", "target": "TGF-beta receptor type-2 (TGFBR2, Homo sapiens, UniProt P37173)", "assay": "enzyme activity, inhibitor", "IC50": "0.123 µM"}
{"SMILES": "CCCCCCCCCCCCCCCc1cccc(O)c1C(=O)O", "target": "Histone acetyltransferase KAT2B (KAT2B, Homo sapiens, UniProt Q92831)", "assay": "enzyme activity, inhibitor, radiometric", "IC50": "> 200 µM"}
{"SMILES": "CNC(=O)c1cc2c(Oc3ccc(NC(=O)C4(C(=O)Nc5ccc(F)cc5)CC4)cc3)ccnc2cc1OC", "target": "Ephrin type-A receptor 8 (EPHA8, Homo sapiens, UniProt P29322)", "assay": "enzyme activity, inhibitor, radiometric", "IC50": "0.034 µM"}
{"SMILES": "CCS(=O)(=O)N1CC(CC#N)(n2cc(-c3ncnc4[nH]ccc34)cn2)C1", "target": "SLC47A2", "assay": "transporter uptake, inhibitor, radiometric", "conditions": "2 min", "IC50": "13.7 µM"}
{"SMILES": "O=c1c(O)c(-c2ccc(O)cc2)oc2cc(O)cc(O)c12", "target": "Histone deacetylase 8 (HDAC8, Homo sapiens, UniProt Q9BY41)", "assay": "enzyme activity, inhibitor", "IC50": "7.8 µM"}
{"SMILES": "O=C(Nc1ccc(C=NNS(=O)(=O)c2ccc3ccccc3c2)cc1)c1ccccc1[N+](=O)[O-]", "target": "murD", "assay": "enzyme activity, inhibitor, absorbance", "IC50": "45 µM"}
{"SMILES": "CCCc1nc2c(n1Cc1ccc(-c3ccccc3-c3nnn[nH]3)cc1)C(=O)CCCC2", "target": "BCKDK", "assay": "enzyme activity, inhibitor", "IC50": "0.68 µM"}
{"SMILES": "CCCCCc1cc(O)c(C/C=C(\\C)CCC=C(C)C)c(O)c1", "target": "ALOX5", "assay": "enzyme activity in cells, inhibitor", "IC50": "2 µM"}
{"SMILES": "CCCC[C@@H](C(=O)N[C@@H](CC(=O)O)C(=O)N(C)[C@@H](Cc1ccccc1)C(N)=O)N(C)C(=O)[C@H](Cc1c[nH]c2ccccc12)NC(=O)CNC(=O)[C@H](Cc1ccc(O)cc1)NC(=O)[C@H](C)NC(=O)[C@@H](CCC(=O)O)NC(=O)CN1CCN(CC(=O)O)CCN(CC(=O)O)CCN(CC(=O)O)CC1", "target": "Gastrin/cholecystokinin type B receptor (Rattus norvegicus, UniProt P30553)", "assay": "ligand displacement, radioligand", "IC50": "0.00453 µM"}
{"SMILES": "COc1cc(C[C@H]2C(=O)OC[C@@H]2Cc2ccc(OC)c(OC)c2)ccc1O", "target": "High affinity cAMP-specific and IBMX-insensitive 3',5'-cyclic phosphodiesterase 8A (PDE8A, Homo sapiens, UniProt O60658)", "assay": "enzyme activity, inhibitor", "IC50": "> 20 µM"}
